Results published in ChEMBL document CHEMBL1149798, “Synthesis, computational study and cytotoxic activity of new 4-hydroxycoumarin derivatives” (Eur J Med Chem, 2008).

What was measured:
[1] = Cytotoxicity against human […] cells after 72 hrs by MTT assay; type: functional, cell-based
Procedure, shortened: (§1)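 Exponentially growing cells were seeded at 3.5 × 10⁵ cells/ml (adherent EJ) or 1 × 10⁵ cells/ml (suspension HL-60), grown 24 h, then exposed continuously for 72 h. Drugs came from fresh DMSO stocks diluted in medium to ≤0.5% final DMSO, with eight wells per concentration. MTT (10 mg/ml PBS stock) was added for 4 h at 37 °C, formazan dissolved in 5% HCOOH/2-propanol, and read at 580 nm. IC50 was taken from a sigmoidal non-linear fit of survival as % of untreated control.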

HL-60 = test: Cytotoxicity against human HL60 cells after 72 hrs by MTT assay; type: functional, cell-based; details: HL-60, 72 h; procedure, shortened: as §1
[2] = test system: Strongylocentrotus purpuratus; test: Inhibition of Strongylocentrotus purpuratus embryos cleavage at 10 uM; type: functional

Row | Compound | IC50 [1] [µM] | IC50 (HL-60) [µM] | inhibition at 10 µM [2] [%]
1 | CCOC(=O)C(C(C)=O)C(c1ccc(O)c(O)c1)c1c(O)c2ccccc2oc1=O (stereo not drawn) | 116 | 35.1 | 
2 | CCOC(=O)C(C(C)=O)C(c1ccc(C(=O)O)cc1)c1c(O)c2ccccc2oc1=O (stereo not drawn) | > 200 | > 200 | 
3 | CCOC(=O)C(C(C)=O)C(c1cccc([N+](=O)[O-])c1)c1c(O)c2ccccc2oc1=O (stereo not drawn) | 172 | 90.8 | 
4 | CCOC(=O)C(C(C)=O)C(c1ccc([N+](=O)[O-])cc1)c1c(O)c2ccccc2oc1=O (stereo not drawn) | > 200 | > 200 | 
5 | CCOC(=O)C(C(C)=O)C(c1ccc(O)cc1)c1c(O)c2ccccc2oc1=O (stereo not drawn) | > 200 | > 200 | 
6 | O=c1oc2ccccc2c(O)c1Cc1c(O)c2ccccc2oc1=O [DICUMAROL] |  |  | 50
7 | N[C@@H](Cc1ccc(N(CCCl)CCCl)cc1)C(=O)O [MELPHALAN] | 22.1 | 11.4 | 
